Measurements from ChEMBL document CHEMBL1128739, “Structure-activity relationships in the 8-amino-6,7,8,9-tetrahydro-3H-benz[e]indole ring system. 2. Effects of 8-amino nitrogen substitution on serotonin receptor binding and pharmacology” (J Med Chem, 1995).
The source made the active and inactive calls. The calls are words filed in the database; no cut-off is given here.

Legend:
[1] = target: 5-hydroxytryptamine receptor 1D (Homo sapiens, UniProt P28221); assay: In vitro binding affinity against cloned mammalian 5-hydroxytryptamine 1D receptor alpha expressed in CHO cells, by using [3H]5-HT as radioligand; format: cell-based
Method in brief: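 Competition binding on CHO-cell membranes (20-60 μg protein) in 50 mM Tris, 5 mM MgCl2, 0.1% ascorbic acid, pH 7.4. Nonspecific binding defined with excess serotonin. 11 drug concentrations, each in duplicate. Incubated 1 h at room temperature, protected from light, then filtered and scintillation counted. IC50 taken from a one-site fit; Ki by Cheng-Prusoff.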

[2] = target: T1, 5-hydroxytryptamine receptor 1B (Homo sapiens, UniProt P28222); assay: The compound was tested in vitro for binding affinity against cloned mammalian 5-hydroxytryptamine 1D receptor beta expressed in CHO cells, by using [3H]5-HT as radioligand; format: cell-based; set-up: concentration or dose not given beside the values; conditions: concentration not given here
Method in brief: (§1)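 Membranes from CHO cells stably expressing the cloned receptor, made by mechanical disruption in ice-cold Tris/EDTA/EGTA pH 7.4 and differential centrifugation. [3H]serotonin at 1.7 nM in 50 mM Tris, 5 mM MgCl2, 0.1% ascorbic acid, pH 7.4. 11 drug concentrations in duplicate, 1 h at room temperature protected from light, then filtration. Excess serotonin defines nonspecific binding. One-site IC50 fit, Ki by Cheng-Prusoff.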

D(2) dopamine receptor [3] = target: T2, D(2) dopamine receptor (Rattus norvegicus, UniProt P61169); assay: Binding affinity rat Dopamine receptor D2 expressed in CHO-K1 cells by [3H]U-86170 displacement.; format: cell-based
D(3) dopamine receptor = D(3) dopamine receptor (Rattus norvegicus, UniProt P19020); assay: In vitro binding affinity against cloned mammalian Dopamine receptor D3 expressed in CHO cells by, using [3H]-spiperone as radioligand; format: cell-based; conditions: read-out: Ki
Rattus norvegicus [4] = assay: The compound was tested in vivo for biochemical effect against the changes in different brain area levels of DOPA in reserpinized rat limbic system at dose 12.5 uM/kg; inactive; format: functional, organism-based
Method in brief: (§2)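 Male Sprague-Dawley rats (200-300 g) pretreated with reserpine 5 mg/kg sc 18 h before. Injection volume 5 mL/kg, test solutions at neutral pH. DOPA and 5-HTP in limbic system, striatum and hemispheres measured by HPLC with electrochemical detection. Dose-response curves from four to six dose levels (n = 4) per brain area.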

Rattus norvegicus [5] = assay: In vivo changes in different brain area levels of 5-HTP in reserpinized rat corpus striatum.; format: functional
Method in brief: (§3)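 Male Sprague-Dawley rats (200-300 g) pretreated with reserpine 5 mg/kg sc 18 h before. Injection volume 5 mL/kg at neutral pH. Brain-region 5-HTP measured by HPLC with electrochemical detection. Dose-response curves used four to six doses, n = 4.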

Rattus norvegicus [6] = assay: The compound was tested in vivo for biochemical effect against the changes in different brain area levels of DOPA in reserpinized rat corpus striatum; format: functional; method in brief: as §2
Rattus norvegicus [7] = assay: The compound was tested in vivo for biochemical effect against the changes in different brain area levels of DOPA in reserpinized rat hemispheres (mainly cortex)at does 12.5 uM/kg; inactive; format: functional, organism-based; method in brief: as §2
[8] = target: T1, 5-hydroxytryptamine receptor 1B; assay: In vitro binding affinity against cloned mammalian 5-hydroxytryptamine 1D receptor beta expressed in CHO cells, by using [3H]5-HT as radioligand; format: cell-based; method in brief: as §1
D(2) dopamine receptor [9] = target: T2, D(2) dopamine receptor; assay: In vitro binding affinity against cloned mammalian Dopamine receptor D2 expressed in CHO cells using [3H]U-86170 as radioligand; format: cell-based
Method in brief: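 Membranes from CHO cells (20-60 μg protein) in 20 mM HEPES, 10 mM MgSO4, pH 7.4. Nonspecific binding defined with excess haloperidol. 11 concentrations, each in duplicate. Incubated 1 h at room temperature, then filtered and counted. IC50 from a one-site competition fit, converted to Ki by Cheng-Prusoff.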

Rattus norvegicus [10] = assay: The compound was tested in vivo for biochemical effect against the changes in different brain area levels of DOPA in reserpinized rat limbic system at dose 12.5 uM/kg; Partial effect; format: functional, organism-based; method in brief: as §2
Rattus norvegicus [11] = assay: The compound was tested in vivo for biochemical effect against the changes in different brain area levels of DOPA in reserpinized rat corpus striatum at dose 12.5 uM/kg; Partial effect; format: functional, organism-based; method in brief: as §2
Rattus norvegicus [12] = assay: In vivo changes in different brain area levels of 5-HTP in reserpinized rat limbic system.; format: functional; method in brief: as §3
Rattus norvegicus [13] = assay: In vivo for biochemical effect against brain area levels of 5-HTP in reserpinized rat hemispheres (mainly cortex).; format: functional; method in brief: as §2
Rattus norvegicus [14] = assay: The compound was tested in vivo for biochemical effect against the changes in different brain area levels of DOPA in reserpinized rat hemispheres (mainly cortex) at dose 12.5 uM/kg; Inactive; format: functional, organism-based; method in brief: as §2
Rattus norvegicus [15] = assay: The compound was tested in vivo for biochemical effect against the changes in different brain area levels of DOPA in reserpinized rat limbic system at dose 12.5 umol/kg; Partial effect; format: functional, organism-based
Rattus norvegicus [16] = assay: The compound was tested in vivo for biochemical effect against the changes in different brain area levels of DOPA in reserpinized rat corpus striatum at dose 12.5 umol/kg; Partial effect; format: functional, organism-based
Rattus norvegicus [17] = assay: The compound was tested in vivo for biochemical effect against the changes in different brain area levels of DOPA in reserpinized rat hemispheres (mainly cortex)at doest 12.5 umol/kg; Inactive; format: functional, organism-based
Rattus norvegicus [18] = assay: The compound was tested in vivo for biochemical effect against the changes in different brain area levels of DOPA in reserpinized rat corpus striatum at dose 12.5 uM/kg; inactive; format: functional, organism-based; method in brief: as §2
Rattus norvegicus [19] = assay: The compound was tested in vivo for biochemical effect against the changes in different brain area levels of DOPA in reserpinized rat hemispheres (mainly cortex)at dose 12.5 uM/kg; inactive; format: functional, organism-based; method in brief: as §2
Rattus norvegicus [20] = assay: The compound was tested in vivo for biochemical effect against the changes in different brain area levels of DOPA in reserpinized rat limbic system at dose 50 uM/kg; Inactive; format: functional, organism-based
Rattus norvegicus [21] = assay: The compound was tested in vivo for biochemical effect against the changes in different brain area levels of DOPA in reserpinized rat corpus striatum at dose 50 uM/kg; Inactive; format: functional, organism-based; method in brief: as §2
Rattus norvegicus [22] = assay: The compound was tested in vivo for biochemical effect against the changes in different brain area levels of DOPA in reserpinized rat hemispheres (mainly cortex)at dose 50 uM/kg; Inactive; format: functional, organism-based
Rattus norvegicus [23] = assay: The compound was tested in vivo for biochemical effect against the changes in different brain area levels of DOPA in reserpinized rat limbic system; Inactive; format: functional, organism-based
Rattus norvegicus [24] = assay: The compound was tested in vivo for biochemical effect against the changes in different brain area levels of 5-HTP in reserpinized rat corpus striatum at does 50 uM/kg; Partial effect; format: functional, organism-based
Rattus norvegicus [25] = assay: The compound was tested in vivo for biochemical effect against the changes in different brain area levels of DOPA in reserpinized rat corpus striatum at does 50 uM/kg; Inactive; format: functional, organism-based
Rattus norvegicus [26] = assay: The compound was tested in vivo for biochemical effect against the changes in different brain area levels of 5-HTP in reserpinized rat limbic system at dose 50 uM/kg; Partial effect; format: functional, organism-based
Rattus norvegicus [27] = assay: The compound was tested in vivo for biochemical effect against the changes in different brain area levels of 5-HTP in reserpinized rat hemispheres (mainly cortex)at does 50 uM/kg; Partial effect; format: functional, organism-based
Rattus norvegicus [28] = assay: The compound was tested in vivo for biochemical effect against the changes in different brain area levels of DOPA in reserpinized rat hemispheres (mainly cortex)at does 50 uM/kg; Inactive; format: functional, organism-based
Rattus norvegicus [29] = assay: The compound was tested in vivo for biochemical effect against the changes in different brain area levels of DOPA in reserpinized rat limbic system at dose 25 uM/kg; Inactive; format: functional, organism-based
Rattus norvegicus [30] = assay: The compound was tested in vivo for biochemical effect against the changes in different brain area levels of 5-HTP in reserpinized rat corpus striatum at dose 25 uM/kg; Inactive; format: functional, organism-based
Rattus norvegicus [31] = assay: The compound was tested in vivo for biochemical effect against the changes in different brain area levels of DOPA in reserpinized rat corpus striatum at dose 25 uM/kg; Inactive; format: functional, organism-based
Rattus norvegicus [32] = assay: The compound was tested in vivo for biochemical effect against the changes in different brain area levels of 5-HTP in reserpinized rat limbic system at dose 25 uM/kg; Inactive; format: functional, organism-based
Rattus norvegicus [33] = assay: The compound was tested in vivo for biochemical effect against the changes in different brain area levels of 5-HTP in reserpinized rat hemispheres (mainly cortex)at dose 25 uM/kg; Inactive; format: functional, organism-based
Rattus norvegicus [34] = assay: The compound was tested in vivo for biochemical effect against the changes in different brain area levels of DOPA in reserpinized rat hemispheres (mainly cortex)at does 25 uM/kg; Inactive; format: functional, organism-based

5-hydroxytryptamine receptor 1D, sequence (P28221 whole entry): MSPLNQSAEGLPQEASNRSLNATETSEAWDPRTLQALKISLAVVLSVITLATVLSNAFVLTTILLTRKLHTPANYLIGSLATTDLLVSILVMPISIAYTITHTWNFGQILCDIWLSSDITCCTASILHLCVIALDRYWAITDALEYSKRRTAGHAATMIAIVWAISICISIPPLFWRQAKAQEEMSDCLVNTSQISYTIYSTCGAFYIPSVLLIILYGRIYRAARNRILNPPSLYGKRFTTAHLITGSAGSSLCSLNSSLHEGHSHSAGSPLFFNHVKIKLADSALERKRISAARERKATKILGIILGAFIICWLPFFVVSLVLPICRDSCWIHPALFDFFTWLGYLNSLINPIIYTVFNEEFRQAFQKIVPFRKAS
D(3) dopamine receptor, sequence (P19020 whole entry): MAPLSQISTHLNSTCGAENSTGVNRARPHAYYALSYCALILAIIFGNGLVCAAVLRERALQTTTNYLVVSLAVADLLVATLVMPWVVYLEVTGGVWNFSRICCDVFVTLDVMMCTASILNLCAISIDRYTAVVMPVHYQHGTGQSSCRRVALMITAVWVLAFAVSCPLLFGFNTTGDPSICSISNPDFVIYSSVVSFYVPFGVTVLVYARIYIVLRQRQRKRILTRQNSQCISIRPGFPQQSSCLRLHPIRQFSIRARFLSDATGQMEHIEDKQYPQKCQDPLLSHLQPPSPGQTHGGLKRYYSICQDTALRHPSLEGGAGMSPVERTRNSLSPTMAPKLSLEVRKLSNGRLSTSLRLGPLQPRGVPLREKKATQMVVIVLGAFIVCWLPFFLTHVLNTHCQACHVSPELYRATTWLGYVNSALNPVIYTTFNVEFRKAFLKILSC
T2 sequence (P61169 whole entry): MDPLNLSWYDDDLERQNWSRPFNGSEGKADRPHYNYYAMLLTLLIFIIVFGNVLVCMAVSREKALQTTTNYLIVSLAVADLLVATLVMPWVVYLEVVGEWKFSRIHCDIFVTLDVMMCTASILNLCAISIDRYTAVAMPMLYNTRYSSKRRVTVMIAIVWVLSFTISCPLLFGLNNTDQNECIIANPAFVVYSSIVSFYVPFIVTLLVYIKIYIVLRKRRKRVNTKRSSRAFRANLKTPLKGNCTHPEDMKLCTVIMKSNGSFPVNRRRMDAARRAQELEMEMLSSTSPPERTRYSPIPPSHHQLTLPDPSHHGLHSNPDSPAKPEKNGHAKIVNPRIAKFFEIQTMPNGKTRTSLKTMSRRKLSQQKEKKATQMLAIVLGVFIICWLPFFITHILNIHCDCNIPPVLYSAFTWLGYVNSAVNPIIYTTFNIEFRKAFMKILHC
T1 sequence (P28222 whole entry): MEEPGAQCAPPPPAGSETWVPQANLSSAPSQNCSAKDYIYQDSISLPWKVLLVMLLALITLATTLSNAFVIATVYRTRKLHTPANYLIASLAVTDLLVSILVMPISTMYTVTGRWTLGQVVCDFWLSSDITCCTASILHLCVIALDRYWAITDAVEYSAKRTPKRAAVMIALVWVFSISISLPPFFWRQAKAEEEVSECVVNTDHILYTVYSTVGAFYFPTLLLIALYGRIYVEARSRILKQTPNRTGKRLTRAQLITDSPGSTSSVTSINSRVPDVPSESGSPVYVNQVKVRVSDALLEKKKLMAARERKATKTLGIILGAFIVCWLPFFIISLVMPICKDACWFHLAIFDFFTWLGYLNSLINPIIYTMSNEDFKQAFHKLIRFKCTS

Row | Structure (SMILES) | Ki [1] | Ki [8] | Ki (D(2) dopamine receptor [9]; read-out: Ki) | Ki (D(3) dopamine receptor) | ED50 (Rattus norvegicus [5]) | ED50 (Rattus norvegicus [12]) | ED50 (Rattus norvegicus [13]) | also measured
1 | C=CCN(CCC)C1CCc2ccc3[nH]ccc3c2C1 (stereo not drawn) | 35 nM |  |  | 77 nM | 0.18 µmol/kg |  |  | inhibition [2]: < 45%; Ki (D(2) dopamine receptor [3]): 42 nM; ED50 (Rattus norvegicus [4]): inactive; ED50 (Rattus norvegicus [6]): 0.97 µmol/kg; ED50 (Rattus norvegicus [7]): inactive
2 | CN(C)[C@@H]1CCc2ccc3[nH]cc(C=O)c3c2C1 |  | 20 nM | 13 nM | 265 nM | 0.95 µmol/kg | 2.9 µmol/kg | 0.56 µmol/kg | ED50 (Rattus norvegicus [10]): Weak activity; ED50 (Rattus norvegicus [11]): Weak activity; ED50 (Rattus norvegicus [14]): inactive
3 | CCCN(CC(C)C)[C@@H]1CCc2ccc3[nH]ccc3c2C1 | 35 nM | 219 nM | 5.7 nM | 18 nM | 1.23 µmol/kg | 1.8 µmol/kg | 3.59 µmol/kg | ED50 (Rattus norvegicus [4]): inactive; ED50 (Rattus norvegicus [18]): inactive; ED50 (Rattus norvegicus [19]): inactive
4 | CCCN(CCC)CC1CCc2ccc3[nH]cc(C=O)c3c2C1 (stereo not drawn) |  |  |  |  |  |  |  | Ki (D(2) dopamine receptor [9]; cho): Not Active; ED50 (Rattus norvegicus [23]): inactive; ED50 (Rattus norvegicus [24]): Weak activity; ED50 (Rattus norvegicus [25]): inactive; ED50 (Rattus norvegicus [26]): Weak activity; ED50 (Rattus norvegicus [27]): Weak activity; ED50 (Rattus norvegicus [28]): inactive

More lines, main results first:

Row | Ki [1] | Ki [8] | Ki (D(2) dopamine receptor [9]; read-out: Ki) | Structure (SMILES) | Ki (D(3) dopamine receptor) | ED50 (Rattus norvegicus [5]) | ED50 (Rattus norvegicus [12]) | ED50 (Rattus norvegicus [13]) | also measured
5 | 0.9 nM | 14 nM | 5.8 nM | CCCN(CCCc1ccccc1)[C@@H]1CCc2ccc3[nH]cc(C=O)c3c2C1 | 19 nM | 0.43 µmol/kg |  | 0.75 µmol/kg | ED50 (Rattus norvegicus [15]): Weak activity; ED50 (Rattus norvegicus [16]): Weak activity; ED50 (Rattus norvegicus [17]): inactive
6 | 5.1 nM | 187 nM | 28 nM | CCCN(CCCOc1cccc(Cl)c1)C1CCc2ccc3[nH]cc(C=O)c3c2C1 (stereo not drawn) | 159 nM | 4.01 µmol/kg | 4.79 µmol/kg | 5.12 µmol/kg | ED50 (Rattus norvegicus [20]): inactive; ED50 (Rattus norvegicus [21]): inactive; ED50 (Rattus norvegicus [22]): inactive
7 | 250 nM | 1620 nM | 859 nM | CCCN(CCCCN1C(=O)CC(C)(C)CC1=O)[C@H]1CCc2ccc3[nH]cc(C=O)c3c2C1 | 1270 nM |  |  |  | ED50 (Rattus norvegicus [29]): inactive; ED50 (Rattus norvegicus [30]): inactive; ED50 (Rattus norvegicus [31]): inactive; ED50 (Rattus norvegicus [32]): inactive; ED50 (Rattus norvegicus [33]): inactive; ED50 (Rattus norvegicus [34]): inactive
